Compound activity as filed in PubChem BioAssay.
Rows were chosen to be rich in hits. Some 0.7% of all compounds tested hit in one or more screens of this group.
Lipid droplet: inhibitors of hepatocyte lipid droplet formation, primary screen, imaging, high-throughput imaging, BODIPY stain. 240,000 tested, 0.4% active. inhibition, % at 6.5 µM. AID 1656, 2009. AML12 mouse hepatocytes, oleate lipid droplets;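 active means lipid droplet intensity inhibited by at least 50%, with more than 500 cells counted; inconclusive means wells with under 300 cells, treated as cytotoxic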
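Assay system: AML12 mouse liver cells | Compound: 6.5 µM single-point dosing | Schedule: Overnight exposure | Technique: Fluorescence imaging, 20x objective, two fields per well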
GSK3 alpha inh: blockers of GSK3A enzyme activity – biochemical, luminescence, cell-free homogeneous, HTS, primary screen; Glycogen synthase kinase-3 alpha (Homo sapiens), P49840; GSK-3 alpha kinase, ADP-Glo luminescence, 60 min; inhibition, % at 10 µM; 320,000 tested, 0.1% active;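 active means more than half of replicates show inhibition above 20%; inconclusive means some but at most half of replicates above 20% inhibition; inactive means no replicate shows inhibition above 20%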;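 further: GST-tagged GSK-3 alpha with peptide substrate and 25 µM ATP; 0% = DMSO neutral wells and 100% = GW8510 positive control wells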
HSV replic up: enhancers of HSV replication in host cells, fold increase, host cell viability | 220,000 tested, 0.005% active | maximum fold increase | HSV replication augmentation in cells; in the data active means maximum fold increase above about 1.5; inconclusive means no clear call, values can overlap the other calls; tested in PC3 cells
Rce1 inhib: yeast Rce1p protease inhibitors, primary screen, biochemical, fluorescence, cell-free homogeneous; CAAX prenyl protease 2 (Saccharomyces cerevisiae (strain ATCC 204508 / S288c)), Q03530; yeast membranes, quenched prenylated peptide cleavage fluorescence; calls only; 290,000 tested, 0.27% active; AID 2563, 2010;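 active means fall in fluorescence gain of 50% or more versus controls, with final raw signal at or below 3038400; inconclusive means same 50% fall but final raw signal above 3038400; inactive means fall in fluorescence gain under 50%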;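 further: plate controls were neutral control wells for no effect and wells lacking membranes for full effect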
Target sequence (Q03530 whole entry, looked up): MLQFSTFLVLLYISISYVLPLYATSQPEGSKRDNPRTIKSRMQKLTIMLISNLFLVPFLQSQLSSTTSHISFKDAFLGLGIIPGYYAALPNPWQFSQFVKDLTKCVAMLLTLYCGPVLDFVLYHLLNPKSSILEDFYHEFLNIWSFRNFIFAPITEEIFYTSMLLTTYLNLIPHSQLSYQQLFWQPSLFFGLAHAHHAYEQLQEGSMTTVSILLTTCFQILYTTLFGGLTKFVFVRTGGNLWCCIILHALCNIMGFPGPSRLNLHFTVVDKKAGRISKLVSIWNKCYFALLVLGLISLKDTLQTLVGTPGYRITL
GSK3B inh: human GSK3beta kinase inhibitors, primary screen, biochemical, cell-free homogeneous, HTS; Glycogen synthase kinase-3 beta (Homo sapiens), P49841; GST-GSK3beta kinase, ADP-Glo luminescence, 60 min; stronger effect = lower value; activity score (negative = inhibition), % at 10 µM; 300,000 tested, 0.038% active; AID 2097, 2009;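 active means more than half of replicate wells score below -50%, meaning over 50% inhibition versus plate controls; inconclusive means some replicates but at most half score below -50%; inactive means no replicate scores below -50%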;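 further: 0% = median DMSO wells and -100% = median GW8510 positive control wells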
Target sequence (P49841 whole entry, looked up): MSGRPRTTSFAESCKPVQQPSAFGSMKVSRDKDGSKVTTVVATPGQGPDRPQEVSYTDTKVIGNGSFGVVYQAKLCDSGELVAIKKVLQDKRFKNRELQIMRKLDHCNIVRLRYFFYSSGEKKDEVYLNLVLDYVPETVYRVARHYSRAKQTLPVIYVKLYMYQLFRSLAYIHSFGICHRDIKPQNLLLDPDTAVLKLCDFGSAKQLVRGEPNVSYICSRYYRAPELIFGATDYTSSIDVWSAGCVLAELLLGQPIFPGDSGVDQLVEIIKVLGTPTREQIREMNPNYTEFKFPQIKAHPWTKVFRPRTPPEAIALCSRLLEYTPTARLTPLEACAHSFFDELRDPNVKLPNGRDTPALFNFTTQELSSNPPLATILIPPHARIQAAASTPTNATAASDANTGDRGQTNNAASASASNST
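Assay system: GST-fused GSK3beta enzyme, cell-free / Medium: Tris pH 7.5 buffer with MgCl2, DTT, BSA, heparin / Also added: peptide substrate plus 25 µM ATP (final) / Compound: 10 µM single point / Timing: kinase reaction with compound 60 min at room temperature / Detection: ADP-Glo luminescence / Benchmarks: DMSO neutral wells and GW8510 at 20 µM as positive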
STK33 inh: inhibitors of purified STK33 kinase, primary screen, biochemical, ADP-Glo luminescence, homogeneous, cell-free | Serine/threonine-protein kinase 33 (Homo sapiens), Q9BYT3 | MBP phosphorylation | inhibition, % at 10 µM | 320,000 tested, 0.073% active | AID 2661, 2010;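 active means inhibition at or above 25%, using the most active replicate where run in duplicate; inactive means inhibition below 25%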
Hep lipid conf: hepatocyte lipid droplet accumulation inhibitors, confirmation, imaging, AML12 mouse hepatocytes, single concentration, high-content. shares compounds with Lipid droplet. BODIPY lipid droplet imaging; droplets induced with 100 µM oleic acid. inhibition, % at 5.2 µM. 870 tested, 65% active;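 active means inhibition of lipid droplet metric at least 50%, with more than 300 cells in each of four replicates; inconclusive means wells under 300 cells, flagged as toxic or low count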;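 further: plate controls were DMSO with oleic acid for no effect and 5 µM Triacsin-C for full effect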
AML12 cytotox: AML12 hepatocyte cytotoxicity, counter-screen for hepatic lipid droplet formation project, imaging, DAPI nuclear morphology imaging. shares compounds with Lipid droplet. AML12 mouse hepatocytes; stronger effect = higher value; cells fed 100 µM oleate overnight. z-score at 5 µM. 870 tested, 3% active; in the data active means z-score above about 6.3;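 further: compound exposure lasted overnight at 37 °C before fixation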
AML12 tox ATP: AML12 hepatocyte cytotoxicity, confirmation, cytotoxicity control for hepatic lipid droplet formation project, cell-based, single concentration; shares compounds with Lipid droplet; AML12 mouse hepatocyte viability, ATP luminescence; cells loaded with 100 µM oleic acid; cytotoxicity, % at 50 µM; 530 tested, under 10 active;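 active means cytotoxicity above 50% in each of four replicates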;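 further: compound exposure lasted overnight at 37 °C before the ATP read; 0% = DMSO-treated cells and 100% = wells with no cells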
Active calls of the source: *; i = inactive; ? = inconclusive; . = no result given.

SMILES | Lipid droplet | GSK3 alpha inh | HSV replic up | Rce1 inhib | GSK3B inh | STK33 inh | Hep lipid conf | AML12 cytotox | AML12 tox ATP
O=C(CN(CC1CCCO1)S(=O)(=O)c1ccc(S(=O)(=O)NC2CC2)cc1)Nc1ccccc1 (stereo unspecified) | 95* | 0 | i | i | -4 | 0 | 107* | -0.073 | 18
COc1ccc(C(=O)OC(C)C(=O)NC(C)CCc2ccccc2)cc1OC (stereo unspecified) | 103* | -3 | . | i | -2 | -3 | 107* | -0.018 | 14
Cc1cc(C)n2cc(CSCc3ccco3)nc2n1 | 8 | -3 | i | i | -3 | 0 | . | . | .
O=C(Cn1nnc(-c2ccc([N+](=O)[O-])cc2)n1)NNC(=O)c1ccccc1 | 59* | -2 | . | i | -2 | -1 | 29 | 0.18 | .
CCOc1ccccc1N=Nc1c(C)[nH]n(-c2ccccc2)c1=O | 76* | 0 | . | i | -1 | -1 | 13 | 0.31 | .
CCOC(=O)C1=C(C)Nc2ncnn2C1c1ccccc1F (stereo unspecified) | 7 | 3 | i | . | 0 | -2 | . | . | .
O=C(Nc1cccc2c1C(=O)NC2=O)c1cccc(N2C(=O)CCC2=O)c1 | -19 | 6 | i | . | -8 | 3 | . | . | .
Cc1cc(N2CCOCC2)n2nc(C)c(-c3ccccc3Cl)c2n1 | 78* | 2 | . | i | 1 | 0 | 107* | -0.16 | 7
CC(=O)c1c(C)[nH]c(C(=O)Nc2nc(-c3ccc(-c4ccccc4)cc3)cs2)c1C | 95* | 14 | i | i | -1 | 2 | -2 | -0.39 | .
CCOC(=O)c1ccc(S(=O)(=O)NCC(c2ccc(N(C)C)cc2)c2c[nH]c3ccccc23)cc1 (stereo unspecified) | 96* | -1 | i | i | -2 | -4 | 108* | 0.39 | 14
Cc1cc(=O)oc2cc(OCC(=O)NCCCN3CCCC3=O)ccc12 | 52* | 0 | . | i | -2 | 0 | 21 | -0.74 | .
C=C(C)Cn1c(N2CCC(Cc3ccccc3)CC2)nc2c1c(=O)[nH]c(=O)n2C | 64* | 1 | i | i | 0 | -1 | 107* | -0.55 | -2
Cc1ccc(-c2c(C)nn3c(N4CCOCC4)cc(C)nc23)cc1 | 71* | 0 | . | i | 1 | 1 | 108* | 0.36 | 4
Cc1nn(-c2ccccc2)c(Cl)c1C(=O)OCC(=O)NCCc1ccccc1 | 2 | . | . | i | 1 | 3 | . | . | .
CN(C)Cc1ccc(O)c(CCc2ccccc2)n1 | 52* | 1 | i | i | 2 | -1 | -2 | 0.21 | .
CCOc1ccc(CCNC(=O)COC(=O)CSc2ccccc2C)cc1OCC | 31 | 0 | . | i | 4 | -1 | . | . | .
CCC(C(=O)NCCc1ccccc1OC)n1nc(C)c2c(C)n(-c3ccccc3)nc2c1=O (stereo unspecified) | 57* | -2 | . | i | 1 | -2 | 82* | -0.72 | 14
CCC(C)(C)NC(=O)C(c1ccc(OC)cc1)N(C(=O)CCC(=O)Nc1cc(C)on1)C1CC1 (stereo unspecified) | 8 | 3 | . | i | -1 | 1 | . | . | .
Cc1c(C(=O)N(Cc2ccc(F)cc2)C2CCS(=O)(=O)C2)oc2ccccc12 (stereo unspecified) | -5 | . | . | i | -1 | 0 | . | . | .
CC(C)(C)N(Cc1ccccc1)C(=O)CN1C(=O)NC2(CCCCCC2)C1=O | . | -1 | . | . | . | -3 | . | . | .
CC(OC(=O)c1cc(=O)[nH]c2ccccc12)C(=O)c1ccccc1 (stereo unspecified) | 3 | -2 | i | i | 1 | 0 | . | . | .
COc1ccc(-c2nc(CS(=O)CC(=O)NCc3ccc(C)cc3)c(C)o2)cc1OC (stereo unspecified) | -1 | -3 | . | i | 8 | -1 | . | . | .
CCOc1ccc(N(CC(=O)NC2CCCCC2)C(=O)CCCC(=O)Nc2ccccn2)cc1 | -11 | -1 | . | i | -2 | 0 | . | . | .
Cc1nc(N2CCOCC2)c2c(C)c(C(=O)Nc3ccccc3Cl)sc2n1 | -17 | 1 | i | i | 1 | 4 | . | . | .
COc1ccc(CC(=O)OCC(=O)N2N=C(c3ccccc3)CC2c2ccc(OC)cc2)cc1 (stereo unspecified) | 82* | -1 | i | i | 5 | 0 | 107* | -0.45 | .
SMILES | Lipid droplet | GSK3 alpha inh | HSV replic up | Rce1 inhib | GSK3B inh | STK33 inh | Hep lipid conf | AML12 cytotox | AML12 tox ATP
Cc1ccc(OCC(=O)c2ccc(Cl)s2)c([N+](=O)[O-])n1 | 9 | -1 | i | i | -2 | 1 | . | . | .
COc1ccc(C(C(=O)NC(C)(C)C)N(Cc2cccs2)C(=O)CCC(=O)Nc2cc(C)on2)cc1 (stereo unspecified) | 107* | 2 | i | . | . | 0 | 88* | -0.52 | 7
Cc1nc(Cl)c2c(n1)NC1=C(O2)C(=O)CCC1 | 21 | 7 | ? | i | 1 | 0 | . | . | .
Cc1nc(NCCCn2ccnc2)c2ccccc2n1 | . | 4 | i | i | -2 | 0 | . | . | .
CCc1cc(SC#N)cc(C)c1NC(=O)CCl | 68* | 1 | i | i | -5 | -3 | 58 | 4.3 | .
CCN(CC)C(=O)CCCc1c[nH]c2ccccc12 | 12 | -3 | i | i | -2 | 1 | . | . | .
Cc1cc(-n2cnnn2)cc(C)c1S(=O)(=O)NCCOc1ccccc1 | 61* | . | . | i | 0 | . | -1 | -0.31 | .
CCc1ccc(NS(=O)(=O)c2cc3c(cc2C)n(C)c(=O)c(=O)n3C)cc1 | 51* | 2 | . | i | 2 | -2 | 93* | -0.7 | 5
CCC(C)(C)NC(=O)C(c1ccc(OC)cc1)N(Cc1cccs1)C(=O)CCC(=O)Nc1cc(C)on1 (stereo unspecified) | 78* | 0 | i | . | . | -1 | 102* | 0.51 | 12
CN(CCOc1ccccc1)C(=O)C1CCC(=O)N(CCc2ccc(Cl)cc2)C1 (stereo unspecified) | -15 | 2 | . | i | 2 | 1 | . | . | .
